Test results from PMC8162940 (Nature chemical biology, 2021).

Key:
[1] = biological target: Ikaros (Mus musculus, UniProt Q03267+Q8C7D2, I391V); experiment: Ikaros levels in murine splenocytes, flow cytometry; type: cell-based; details: Crbn^I391V/I391V but not wildtype cells, 1 μM, 16h
[2] = system: IL-2; experiment: IL-2 secretion from stimulated Jurkat cells; type: cell-based, human; details: Jurkat cells pre-treated with 1 μM for 18h, then stimulated 24h
Outline: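 Jurkat cells were pre-incubated 18 h with 1 μM test compound, then activated with ImmunoCult CD3/CD28 activator for 24 h, and supernatant IL-2 was measured by AlphaLISA. Mean ± SD of 3 (unstimulated) or 4 (stimulated) biological samples, representative of 2 experiments. Two-way ANOVA with Bonferroni correction.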

Ikaros, sequence (Q03267 whole entry): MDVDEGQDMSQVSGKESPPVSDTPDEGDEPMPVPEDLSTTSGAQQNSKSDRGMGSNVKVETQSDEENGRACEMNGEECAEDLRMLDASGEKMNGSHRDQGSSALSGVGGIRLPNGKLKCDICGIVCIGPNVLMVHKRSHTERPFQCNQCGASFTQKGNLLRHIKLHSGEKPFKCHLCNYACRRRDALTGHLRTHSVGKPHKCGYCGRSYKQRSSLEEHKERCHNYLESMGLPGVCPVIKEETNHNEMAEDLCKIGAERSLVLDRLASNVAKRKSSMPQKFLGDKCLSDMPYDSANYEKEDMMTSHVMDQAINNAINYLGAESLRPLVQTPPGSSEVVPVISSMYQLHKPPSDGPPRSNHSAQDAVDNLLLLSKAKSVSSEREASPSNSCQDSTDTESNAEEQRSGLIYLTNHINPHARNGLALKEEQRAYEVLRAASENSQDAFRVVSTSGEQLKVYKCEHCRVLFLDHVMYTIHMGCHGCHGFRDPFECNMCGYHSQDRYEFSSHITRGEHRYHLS
Ikaros, sequence (Q8C7D2 whole entry I391V): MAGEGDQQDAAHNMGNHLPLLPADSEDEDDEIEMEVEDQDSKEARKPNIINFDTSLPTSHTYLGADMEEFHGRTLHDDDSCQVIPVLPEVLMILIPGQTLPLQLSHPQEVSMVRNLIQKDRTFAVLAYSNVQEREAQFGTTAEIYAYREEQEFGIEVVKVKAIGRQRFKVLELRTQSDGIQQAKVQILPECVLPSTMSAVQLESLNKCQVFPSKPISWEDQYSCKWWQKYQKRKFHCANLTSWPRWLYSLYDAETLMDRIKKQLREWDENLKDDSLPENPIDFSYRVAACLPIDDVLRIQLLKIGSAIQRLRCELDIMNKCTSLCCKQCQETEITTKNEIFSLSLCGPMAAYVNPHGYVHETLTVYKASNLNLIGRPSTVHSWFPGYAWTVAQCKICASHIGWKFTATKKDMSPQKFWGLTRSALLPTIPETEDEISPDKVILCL
Ikaros, sequence (Q3U1J4 whole entry partner): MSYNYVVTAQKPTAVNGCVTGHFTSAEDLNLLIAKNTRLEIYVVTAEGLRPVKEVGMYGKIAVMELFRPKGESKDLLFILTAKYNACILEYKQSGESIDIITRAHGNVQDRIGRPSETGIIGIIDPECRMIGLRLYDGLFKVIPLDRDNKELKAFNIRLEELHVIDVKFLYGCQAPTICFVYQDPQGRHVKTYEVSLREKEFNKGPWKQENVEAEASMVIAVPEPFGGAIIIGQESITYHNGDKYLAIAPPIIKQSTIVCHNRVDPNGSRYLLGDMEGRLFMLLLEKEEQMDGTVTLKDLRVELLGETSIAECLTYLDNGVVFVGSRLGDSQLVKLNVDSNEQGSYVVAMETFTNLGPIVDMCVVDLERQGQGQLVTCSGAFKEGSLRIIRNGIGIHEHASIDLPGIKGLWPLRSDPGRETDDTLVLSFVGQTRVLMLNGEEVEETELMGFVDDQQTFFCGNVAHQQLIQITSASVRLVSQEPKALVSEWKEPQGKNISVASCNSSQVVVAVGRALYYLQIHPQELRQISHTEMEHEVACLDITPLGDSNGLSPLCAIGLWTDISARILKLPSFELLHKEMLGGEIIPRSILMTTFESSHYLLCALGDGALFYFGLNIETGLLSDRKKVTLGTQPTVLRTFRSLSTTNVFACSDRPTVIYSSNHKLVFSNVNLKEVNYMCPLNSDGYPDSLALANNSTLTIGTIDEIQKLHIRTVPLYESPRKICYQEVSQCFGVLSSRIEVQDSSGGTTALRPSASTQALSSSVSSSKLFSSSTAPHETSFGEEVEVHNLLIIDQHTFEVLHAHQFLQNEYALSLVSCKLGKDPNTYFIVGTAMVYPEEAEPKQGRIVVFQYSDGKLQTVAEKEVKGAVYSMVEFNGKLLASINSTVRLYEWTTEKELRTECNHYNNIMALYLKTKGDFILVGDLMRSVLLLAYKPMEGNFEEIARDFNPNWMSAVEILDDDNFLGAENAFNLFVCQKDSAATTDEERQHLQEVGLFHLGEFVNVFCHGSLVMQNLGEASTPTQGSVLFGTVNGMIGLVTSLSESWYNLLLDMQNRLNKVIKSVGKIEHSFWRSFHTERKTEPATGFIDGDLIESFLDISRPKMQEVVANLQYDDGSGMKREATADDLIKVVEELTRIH

Ikaros degradation in splenocytes [1]: induced selective degradation of Ikaros
SMILES: Nc1cccc2c1CN(C1CCC(=O)NC1=O)C2=O (centres unmarked) [lenalidomide]
IL-2 secretion [2]: enhanced IL-2 secretion
